Results published in ChEMBL document CHEMBL3871264, “Design of a novel thiophene inhibitor of 15-lipoxygenase-1 with both anti-inflammatory and neuroprotective properties” (Eur J Med Chem, 2016).
Calls of active or inactive are those of the source. The rule behind the calls is not given here.

Experiments:
[1] = target: T1, Polyunsaturated fatty acid lipoxygenase ALOX15 (Homo sapiens, UniProt P16050); assay: Competitive inhibition of human 15-LOX-1 assessed as reduction in conversion of linoleic acid to 13(S)-HpODE incubated for 10 mins followed by linoleic acid addition by Lineweaver-Burk plot analysis
T1 sequence (P16050 whole entry): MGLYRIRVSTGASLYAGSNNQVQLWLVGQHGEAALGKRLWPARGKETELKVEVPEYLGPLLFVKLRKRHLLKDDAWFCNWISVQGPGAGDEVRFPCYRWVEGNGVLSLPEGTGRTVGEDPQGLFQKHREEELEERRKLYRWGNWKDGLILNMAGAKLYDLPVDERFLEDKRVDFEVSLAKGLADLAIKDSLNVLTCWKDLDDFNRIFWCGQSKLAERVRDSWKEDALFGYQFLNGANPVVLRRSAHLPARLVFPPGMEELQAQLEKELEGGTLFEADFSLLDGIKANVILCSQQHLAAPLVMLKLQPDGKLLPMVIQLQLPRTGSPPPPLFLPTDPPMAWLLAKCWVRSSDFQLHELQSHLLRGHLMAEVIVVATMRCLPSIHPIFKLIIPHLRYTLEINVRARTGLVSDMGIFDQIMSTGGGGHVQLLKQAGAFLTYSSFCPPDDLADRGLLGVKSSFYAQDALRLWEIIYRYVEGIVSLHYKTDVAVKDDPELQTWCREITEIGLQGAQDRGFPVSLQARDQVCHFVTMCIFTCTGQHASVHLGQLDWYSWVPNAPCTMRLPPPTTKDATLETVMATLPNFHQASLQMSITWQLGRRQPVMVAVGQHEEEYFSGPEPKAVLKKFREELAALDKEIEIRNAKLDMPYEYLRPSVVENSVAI

[2] = target: T2, Polyunsaturated fatty acid lipoxygenase ALOX15 (Homo sapiens) (UniProt P16050); assay: Competitive inhibition of human 15-LOX-1 assessed as apparent Vmax at 5 uM by Lineweaver-Burk plot analysis (reference value: 1.6 +/- 0.2 10^-4abs/s)
T2 sequence (whole entry): T1 sequence (P16050 whole entry)
Summary of the method: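 Purified enzyme activity was read as UV absorbance at 234 nm of the product formed from linoleic acid substrate, in 96-well format. Substrate-dependence runs were done with and without inhibitor. Apparent Km and Vmax were derived from Lineweaver-Burk plots.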

[3] = species on record: Mus musculus; assay: Toxicity in C57bl/6 mouse precision-cut lung slices assessed as decrease in tissue viability up to 50 uM after 20 hrs in presence of linoleic acid by lactate dehydrogenase release assay; assay type: organism-based; details: in vivo
Summary of the method: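 Mouse lung slices were cultured with inhibitor and 10 μM linoleic acid for 20 h at 37 °C. LDH released into the medium was measured by automated analyzer.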

[4] = target: T3, Polyunsaturated fatty acid lipoxygenase ALOX15 (Mus musculus) (UniProt P39654); assay: Inhibition of 15-LOX-1 in C57bl/6 mouse precision-cut lung slices assessed as reduction in LPS-stimulated IL-1beta mRNA expression level at 50 uM incubated for 20 hrs followed by LPS stimulation for 4 hrs in presence of linoleic acid by RT-qPCR analysis
T3 sequence (whole entry): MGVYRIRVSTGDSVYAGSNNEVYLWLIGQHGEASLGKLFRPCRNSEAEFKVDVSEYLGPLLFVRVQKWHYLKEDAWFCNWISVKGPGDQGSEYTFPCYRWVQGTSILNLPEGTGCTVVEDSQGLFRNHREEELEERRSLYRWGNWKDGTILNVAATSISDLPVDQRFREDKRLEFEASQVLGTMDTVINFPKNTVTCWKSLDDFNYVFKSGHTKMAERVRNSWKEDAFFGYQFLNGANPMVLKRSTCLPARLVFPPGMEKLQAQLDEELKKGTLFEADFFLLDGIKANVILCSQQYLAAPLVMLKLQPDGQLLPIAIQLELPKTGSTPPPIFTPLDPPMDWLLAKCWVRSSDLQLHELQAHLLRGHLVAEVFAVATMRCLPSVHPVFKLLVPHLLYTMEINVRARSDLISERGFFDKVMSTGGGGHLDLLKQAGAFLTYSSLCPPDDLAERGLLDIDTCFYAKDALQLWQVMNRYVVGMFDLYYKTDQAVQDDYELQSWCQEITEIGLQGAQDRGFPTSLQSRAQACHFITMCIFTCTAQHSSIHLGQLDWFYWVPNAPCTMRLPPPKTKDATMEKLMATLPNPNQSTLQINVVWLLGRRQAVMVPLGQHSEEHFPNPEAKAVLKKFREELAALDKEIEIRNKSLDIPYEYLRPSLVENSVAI
Summary of the method: (§1)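 Lung slices, 250 μm, were cut from agarose-filled lungs of male C57bl/6 mice aged 8-10 weeks and cultured at 37 °C in 5% CO2 in supplemented DMEM, 3 slices per well. Inhibitor was given for 20 h with 10 μM linoleic acid. For the last 4 h, 10 ng/ml LPS plus 10 ng/ml IFNγ were added. Read-out was RT-qPCR (10 ng cDNA, GAPDH assay included), in duplicate or triplicate wells, as fold change versus LPS/linoleic acid control, with 4-6 independent experiments.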

[5] = target: T3, Polyunsaturated fatty acid lipoxygenase ALOX15 (Mus musculus); assay: Inhibition of 15-LOX-1 in C57bl/6 mouse precision-cut lung slices assessed as reduction in LPS-stimulated IL-12b mRNA expression level at 50 uM incubated for 20 hrs followed by LPS stimulation for 4 hrs in presence of linoleic acid by RT-qPCR analysis; summary of the method: as §1
[6] = target: T3, Polyunsaturated fatty acid lipoxygenase ALOX15 (Mus musculus); assay: Inhibition of 15-LOX-1 in C57bl/6 mouse precision-cut lung slices assessed as reduction in LPS-stimulated TNFalpha mRNA expression level at 50 uM incubated for 20 hrs followed by LPS stimulation for 4 hrs in presence of linoleic acid by RT-qPCR analysis; summary of the method: as §1
[7] = target: T3, Polyunsaturated fatty acid lipoxygenase ALOX15 (Mus musculus); assay: Inhibition of 15-LOX-1 in C57bl/6 mouse precision-cut lung slices assessed as reduction in LPS-stimulated iNOS mRNA expression level at 50 uM incubated for 20 hrs followed by LPS stimulation for 4 hrs in presence of linoleic acid by RT-qPCR analysis; summary of the method: as §1
[8] = target: T3, Polyunsaturated fatty acid lipoxygenase ALOX15 (Mus musculus); assay: Inhibition of 15-LOX-1 in mouse HT22 cells assessed as protection against glutamate-induced cell death by measuring increase in cell viability at 10 uM incubated up to 8 hrs following glutamate challenge by MTT assay; assay type: cell-based; details: HT-22
Summary of the method: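 HT-22 cells were seeded at 8x10^3 per well and incubated overnight. They were challenged with 4 mM glutamate in DMEM/10% FCS. Inhibitor was given either with glutamate (1-20 µM; PD146176 at 1 µM) or added at 5 or 10 µM 2, 4, 6 or 8 h after glutamate. After 14-16 h, MTT was added at 0.5 mg/mL for 1 h at 37 °C. Formazan was dissolved in DMSO and read at 570 nm minus 630 nm background, expressed relative to control. Three experiments were run with 6-8 replicates each.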

[9] = target: T3, Polyunsaturated fatty acid lipoxygenase ALOX15 (Mus musculus); assay: Inhibition of 15-LOX-1 in mouse HT22 cells assessed as protection against glutamate-induced cell impedance at 10 uM incubated up to 8 hrs following glutamate challenge measured up to 20 hrs by real time cell viability assay; assay type: cell-based; details: HT-22
Summary of the method: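 HT-22 cells were seeded at 8x10^3 per well, incubated overnight, then given 4 mM glutamate. Inhibitor was either co-applied (1-20 µM; PD146176 at 1 µM) or added at 10 µM 2, 4, 6 or 8 h after glutamate. Impedance was recorded in real time for 16-20 h, with cell index normalized just before glutamate addition.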

## CCCCNC(=O)c1cc(-c2ccccc2)sc1N
[1]
  Ki: 3.3 µM
[2]
  Vmax(app): 1.5 ×10⁻⁴ abs/s
[3]
  Activity: Non-Toxic
[4]
  inhibition: 50%
[5]
  inhibition: 50%
[6]
  inhibition: 50%
[7]
  inhibition: 50%
[8]
  inhibition: Active
[9]
  inhibition: Active
